Results as given in PMC10870114 (Clinical Cancer Research, 2023).

What was measured:
[1] = tested on: patients with locally advanced rectal cancer; assay: Late toxicities and deaths after the on-treatment period; type: in vivo, human
[2] = tested on: locally advanced rectal cancer; assay: Tumor response; type: in vivo, human
[3] = tested on: locally advanced rectal cancer; assay: Disease-free survival, recurrence and progression events; type: in vivo, human
In short: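 They also received capecitabine 825 mg/m2 twice daily and RT 50–50.4 Gy in 25 or 28 fractions, 5 days/week, for 5–5.5 weeks. DFS was estimated by Kaplan–Meier with two-sided 95% CI.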

[4] = Plasma pharmacokinetics on fraction day; type: in vivo, human
[5] = molecular target: DNA-PK (Homo sapiens, UniProt P78527); assay: pDNA-PK/tDNA-PK ratio in bleomycin-stimulated PBMCs, pre- and post-dosing; settings: PBMCs stimulated with bleomycin ex vivo; evidence of target engagement
[6] = tested on: patients with advanced solid tumors; settings: cited from earlier work
[7] = tested on: patients with locally advanced head and neck cancer; settings: NCT02516813; cited from earlier work
[8] = Overall, peposertib 50-250 mg + RT + capecitabine, n = 19
[9] = peposertib 50 mg + RT + capecitabine, n = 1
[10] = peposertib 100 mg + RT + capecitabine, n = 6
[11] = peposertib 150 mg + RT + capecitabine, n = 6
[12] = peposertib 250 mg + RT + capecitabine, n = 6

Compound: COc1ccc([C@@H](O)c2cc(-c3ncnc4cc(N5CCOCC5)ccc34)c(F)cc2Cl)nn1 [Peposertib]
- Dose dependence of late toxicities ([1]; across the peposertib dose range): no discernible indication of a dose-dependent effect
- Late toxicities: anemia ([1]; all cohorts): 3 n
- Patients with late toxicities ([1]; all cohorts, 18 patients, data cutoff March 22, 2022): 94.7%
- Grade ≥3 late toxicities ([1]; all cohorts, at data cutoff): 11 patients
- Late toxicities: proctitis ([1]; all cohorts, n = 3): 15.8%
- Late toxicities: gastrointestinal disorders ([1]; all cohorts, n = 12): 63.2%
- Patients who died during the study ([1]; all considered unrelated to study treatment, not treatment-emergent): Three
- cCR rate ([2]; 8 weeks after CRT completion, all cohorts, n = 3 of 19): 15.8%
- Clinical complete response: Responders [2, 8]: 3 (15.8) n (%)
- Clinical response: Complete response [2, 8]: 3 (15.8) n (%)
- Clinical response: Incomplete response [2, 8]: 4 (21.1) n (%)
- Clinical response: Near-complete response [2, 8]: 8 (42.1) n (%)
- Clinical response: Progressive disease [2, 8]: 0 (0) n (%)
- Composite endpoint cCR/pCR: Responders [2, 8]: 1 (5.3) n (%)
- Pathologic complete response: Responders [2, 8]: 0 (0) n (%)
- Composite endpoint cCR/pCR rate ([2]; all cohorts, one of 19 patients (100-mg cohort)): 5.3%
- Patients achieving pCR ([2]; of the nine patients who opted for surgery): none
- Clinical complete response: Responders [2, 9]: 0 (0) n (%)
- Clinical response: Complete response [2, 9]: 0 (0) n (%)
- Clinical response: Incomplete response [2, 9]: 0 (0) n (%)
- Clinical response: Near-complete response [2, 9]: 1 (100) n (%)
- Clinical response: Progressive disease [2, 9]: 0 (0) n (%)
- Composite endpoint cCR/pCR: Responders [2, 9]: 0 (0) n (%)
- Pathologic complete response: Responders [2, 9]: 0 (0) n (%)
- Clinical complete response: Responders [2, 10]: 1 (16.7) n (%)
- Clinical response: Complete response [2, 10]: 1 (16.7) n (%)
- Clinical response: Incomplete response [2, 10]: 1 (16.7) n (%)
- Clinical response: Near-complete response [2, 10]: 2 (33.3) n (%)
- Clinical response: Progressive disease [2, 10]: 0 (0) n (%)
- Composite endpoint cCR/pCR: Responders [2, 10]: 1 (16.7) n (%)
- Pathologic complete response: Responders [2, 10]: 0 (0) n (%)
- Clinical complete response: Responders [2, 11]: 1 (16.7) n (%)
- Clinical response: Complete response [2, 11]: 1 (16.7) n (%)
- Clinical response: Incomplete response [2, 11]: 2 (33.3) n (%)
- Clinical response: Near-complete response [2, 11]: 2 (33.3) n (%)
- Clinical response: Progressive disease [2, 11]: 0 (0) n (%)
- Composite endpoint cCR/pCR: Responders [2, 11]: 0 (0) n (%)
- Pathologic complete response: Responders [2, 11]: 0 (0) n (%)
- Clinical complete response: Responders [2, 12]: 1 (16.7) n (%)
- Clinical response: Complete response [2, 12]: 1 (16.7) n (%)
- Clinical response: Incomplete response [2, 12]: 1 (16.7) n (%)
- Clinical response: Near-complete response [2, 12]: 3 (50.0) n (%)
- Clinical response: Progressive disease [2, 12]: 0 (0) n (%)
- Composite endpoint cCR/pCR: Responders [2, 12]: 0 (0) n (%)
- Pathologic complete response: Responders [2, 12]: 0 (0) n (%)
- Disease-free survival time: Median [3, 8]: 21.2 mo
- Disease-free survival time: Minimum [3, 8]: 0 mo
- Disease-free survival time: Number of events (PD, deaths) [3, 8]: 5 (26.3) n (%)
- Disease-free survival time: maximum [3, 8]: 23.5 mo
- Disease-free survival rate at 18 months ([3]; all cohorts, Kaplan-Meier estimate, 95% CI, 25.9–87.9): 65.9%
- Median DFS ([3]; all cohorts, 95% CI, 18.0–not done): 21.2 months
- Locoregional recurrence within the study period ([3]; nine patients who underwent surgery, follow-up of up to 2 years): none
- Progression events at data cutoff ([3]; three deaths, two progressive disease events): five
- Dose proportionality of exposure ([4]; across all dose levels after single and multiple dosing): dose proportional
- half-life ([4]; human, plasma, oral, Mean terminal half-life, all dosing groups, independent of the dose level): 5 to 6 h
- Accumulation after multiple once-daily dosing ([4]; in vivo): No relevant peposertib accumulation
- Peposertib dose at which inhibition of DNA-PK autophosphorylation was observed [5]: ≥ 150 mg
- Toxicity of peposertib monotherapy [6]: no significant toxicity
- Dose recommended for further evaluation ([6]; monotherapy): 400 mg twice daily
- Safety of combination with RT and full doses of cisplatin [7]: could not be safely combined
